Reference: the M2OR odorant receptor database
Numbering of substitutions follows the chain as printed.

Tests used:
Details in all cases: stereoisomer not certain
OR2T33 (Homo sapiens) = molecular target: T1, OR2T33 (Homo sapiens) (UniProt Q8NG76)
T1 sequence (whole entry): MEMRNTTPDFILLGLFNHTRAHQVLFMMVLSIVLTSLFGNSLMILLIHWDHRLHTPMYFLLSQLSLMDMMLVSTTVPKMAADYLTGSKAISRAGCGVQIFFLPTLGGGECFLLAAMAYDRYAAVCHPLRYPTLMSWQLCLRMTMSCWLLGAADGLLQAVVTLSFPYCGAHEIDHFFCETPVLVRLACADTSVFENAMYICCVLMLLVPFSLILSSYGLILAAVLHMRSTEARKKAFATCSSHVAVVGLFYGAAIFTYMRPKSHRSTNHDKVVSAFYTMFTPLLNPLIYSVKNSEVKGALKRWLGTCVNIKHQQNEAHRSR
Summary of the method: (§1)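 Assay methods differ from source to source, frequently being transient luciferase assays in mammalian cell lines. For each receptor–molecule pair, the label responsive (active) applies when the original authors judged the measured signal statistically different from baseline, and non-responsive (inactive) applies otherwise.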

OR2T34 (Homo sapiens) = molecular target: T2, OR2T34 (Homo sapiens) (UniProt Q8NGX1)
T2 sequence (whole entry): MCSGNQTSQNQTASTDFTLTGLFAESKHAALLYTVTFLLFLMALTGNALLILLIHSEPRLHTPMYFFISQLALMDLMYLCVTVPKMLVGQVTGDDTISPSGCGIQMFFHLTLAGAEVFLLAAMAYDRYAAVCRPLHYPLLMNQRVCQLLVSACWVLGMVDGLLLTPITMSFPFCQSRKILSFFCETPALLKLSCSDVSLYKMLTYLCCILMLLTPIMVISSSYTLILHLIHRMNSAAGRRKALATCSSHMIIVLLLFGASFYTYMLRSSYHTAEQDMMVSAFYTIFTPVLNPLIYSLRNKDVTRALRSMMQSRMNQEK
Summary of the method: as §1

OR2T35 (Homo sapiens) = molecular target: T3, OR2T35 (Homo sapiens) (UniProt Q8NGX2)
T3 sequence (whole entry): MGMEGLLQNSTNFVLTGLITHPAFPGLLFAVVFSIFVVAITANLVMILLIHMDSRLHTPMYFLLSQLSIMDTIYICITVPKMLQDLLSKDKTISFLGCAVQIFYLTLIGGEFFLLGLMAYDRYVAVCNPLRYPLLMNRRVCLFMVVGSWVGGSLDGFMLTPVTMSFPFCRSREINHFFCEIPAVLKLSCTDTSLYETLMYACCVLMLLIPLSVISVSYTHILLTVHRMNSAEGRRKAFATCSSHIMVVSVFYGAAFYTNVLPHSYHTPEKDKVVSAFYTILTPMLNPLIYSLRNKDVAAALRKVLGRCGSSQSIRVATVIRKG
Summary of the method: as §1

OR2T4 (Homo sapiens) = molecular target: T4, OR2T4 (Homo sapiens) (UniProt Q8NH00)
T4 sequence (whole entry): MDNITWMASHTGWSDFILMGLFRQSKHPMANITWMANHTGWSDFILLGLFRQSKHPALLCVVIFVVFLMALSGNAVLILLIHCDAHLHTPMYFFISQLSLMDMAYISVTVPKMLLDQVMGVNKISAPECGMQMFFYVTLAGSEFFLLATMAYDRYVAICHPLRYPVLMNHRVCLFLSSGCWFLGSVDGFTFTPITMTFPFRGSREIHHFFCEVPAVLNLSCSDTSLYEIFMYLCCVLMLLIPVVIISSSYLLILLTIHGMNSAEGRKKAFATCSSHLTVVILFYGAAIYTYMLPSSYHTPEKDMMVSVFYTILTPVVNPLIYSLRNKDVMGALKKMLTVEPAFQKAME
Summary of the method: as §1

OR2T5 (Homo sapiens) = molecular target: T5, OR2T5 (Homo sapiens) (UniProt Q6IEZ7)
T5 sequence (whole entry): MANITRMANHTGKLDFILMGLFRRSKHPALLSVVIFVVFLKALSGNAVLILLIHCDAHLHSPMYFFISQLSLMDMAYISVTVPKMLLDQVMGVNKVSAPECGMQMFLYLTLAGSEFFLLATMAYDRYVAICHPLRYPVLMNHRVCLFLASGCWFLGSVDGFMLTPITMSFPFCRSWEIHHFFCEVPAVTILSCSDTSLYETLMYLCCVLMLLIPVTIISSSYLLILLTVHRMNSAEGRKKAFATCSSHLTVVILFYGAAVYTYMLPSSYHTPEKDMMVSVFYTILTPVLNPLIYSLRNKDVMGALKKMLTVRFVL
Summary of the method: as §1

OR2T6 (Homo sapiens) = molecular target: T6, OR2T6 (Homo sapiens) (UniProt Q8NHC8)
T6 sequence (whole entry): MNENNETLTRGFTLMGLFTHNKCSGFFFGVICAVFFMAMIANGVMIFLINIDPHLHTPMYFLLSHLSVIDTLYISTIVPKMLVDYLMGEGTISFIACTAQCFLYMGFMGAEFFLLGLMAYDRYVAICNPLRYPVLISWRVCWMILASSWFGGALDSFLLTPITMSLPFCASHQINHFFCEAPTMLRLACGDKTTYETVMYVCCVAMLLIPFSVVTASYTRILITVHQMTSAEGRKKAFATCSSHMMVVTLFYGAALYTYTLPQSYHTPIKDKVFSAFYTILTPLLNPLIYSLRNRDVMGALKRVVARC
Summary of the method: as §1

OR2T3 R298C = tested on: T7, OR2T3 R298C
T7 sequence (whole entry): T2 sequence (whole entry) with H109Y, M202T, T204M, T214A, R239H, R267P, R298C
Summary of the method: as §1

OR2T3 Y109H = tested on: T8, OR2T3 Y109H
T8 sequence (whole entry): T2 sequence (whole entry) with M202T, T204M, T214A, R239H, R267P
Summary of the method: as §1

OR2T5 K13R K41M G45E = tested on: T9, OR2T5 K13R K41M G45E
T9 sequence (whole entry): T5 sequence (whole entry) with K13R, K41M, G45E
Summary of the method: as §1

OR2T5 K13R L134F = tested on: T10, OR2T5 K13R L134F
T10 sequence (whole entry): T5 sequence (whole entry) with K13R, L134F
Summary of the method: as §1

Measured: odorant receptor agonist call

CCCCCC(=O)C(C)C(C)=O (stereo not given)
inactive: OR2T33 (Homo sapiens) | OR2T34 (Homo sapiens) | OR2T35 (Homo sapiens) | OR2T4 (Homo sapiens) | OR2T5 (Homo sapiens) | OR2T6 (Homo sapiens)

CC1CC(C)(c2ccccc2)CO1 (stereo not given)
inactive: OR2T34 (Homo sapiens)

CCC(S)C(C)CO (stereo not given)
inactive: OR2T33 (Homo sapiens) | OR2T34 (Homo sapiens) | OR2T35 (Homo sapiens) | OR2T4 (Homo sapiens) | OR2T5 (Homo sapiens) | OR2T6 (Homo sapiens)

CCC1OC(C)=C(O)C1=O (stereo not given)
inactive: all assays above

CC(=O)c1c(C)c([N+](=O)[O-])c(C(C)(C)C)c([N+](=O)[O-])c1C
inactive: OR2T33 (Homo sapiens) | OR2T34 (Homo sapiens) | OR2T35 (Homo sapiens) | OR2T4 (Homo sapiens) | OR2T5 (Homo sapiens) | OR2T6 (Homo sapiens)

CC1=C(O)C(=O)OC1C (stereo not given)
inactive: all assays above

CCCCCC1COCCC1OC(C)=O (stereo not given)
inactive: OR2T34 (Homo sapiens)

CC(CC=O)c1ccc(C(C)(C)C)cc1 (stereo not given)
inactive: OR2T34 (Homo sapiens)

CC(C)=CCCC(C)CC=O (stereo not given)
inactive: OR2T34 (Homo sapiens)

CCCCCC(S)C(C)CO (stereo not given)
inactive: OR2T33 (Homo sapiens) | OR2T34 (Homo sapiens) | OR2T35 (Homo sapiens) | OR2T4 (Homo sapiens) | OR2T5 (Homo sapiens) | OR2T6 (Homo sapiens)

Cc1ccc(C(C)C)cc1O
inactive: OR2T34 (Homo sapiens)

Cc1occc(=O)c1OC(=O)C(C)C
inactive: OR2T34 (Homo sapiens)

C=CCOC(=O)COCCC(C)C
inactive: OR2T34 (Homo sapiens)

CC(C)=CCCC(C)=CCO
inactive: OR2T34 (Homo sapiens) | OR2T4 (Homo sapiens)

CCCCCC1C(=O)CCC1CC(=O)OC (stereo not given)
inactive: OR2T34 (Homo sapiens)

CCCCC(S)C(C)CO (stereo not given)
inactive: OR2T33 (Homo sapiens) | OR2T34 (Homo sapiens) | OR2T35 (Homo sapiens) | OR2T4 (Homo sapiens) | OR2T5 (Homo sapiens) | OR2T6 (Homo sapiens)

Cc1cnc(C)c(C)n1
inactive: all assays above
